Laboratory results as given in publication PMC2764840 (Nature immunology, 2009).

How the values were obtained:
[1] = system: AND TCRtg DP thymocytes; test: Thymic reaggregate culture, positive selection of AND; assay type: cell-based, mouse; conditions: ANV41.2 I-E^k cells, 96 hours
How it was run: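 DP thymocytes from newborn (3–14 d) AND.Rag1⁻/⁻H-2^d mice, CD8-bead purified (1 × 10⁶), were pelleted with 5 × 10⁵ untreated ANV41.2 I-E^k cells as standing drops on transwells. Peptide was added to the lower well in I-20 plus medium (Hb control 30 µM). Cultures ran 96 h at 37°C, then CD4/CD8 flow for %CD4SP. Mean ± s.e.m. of 5 experiments; Mann-Whitney.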

[2] = system: AND TCRtg CD4^+ peripheral T cells; test: Co-agonist assay; assay type: cell-based, mouse; conditions: I-E^k-Ig dimers
How it was run: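 I-E^k-Ig dimers co-loaded with MCC and test or Hb control peptide at ratios of 1:10 to 1:1,000 (pH 5.0 citrate–PO₄, 37°C, 72 h), coated at 1 µg/well in triplicate. One to 2 × 10⁶ purified splenic AND CD4⁺ T cells (H-2^b) were added per well and cultured three days. ³H-TdR was pulsed for the final 18–24 h. Values are mean ± s.d. of triplicates.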

[3] = system: AND TCRtg DP thymocytes (AND.Rag1^−/−H-2^d); test: CD69 upregulation assay, AND thymocytes; assay type: cell-based, mouse; conditions: I-E^k-Ig dimers + anti-CD28, overnight
How it was run: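 Plates coated overnight at 4°C in PBS with 1 µg/well self-peptide-loaded I-E^k-Ig dimer (S2-cell-expressed, Protein A-purified; loaded 72 h at 37°C in 0.2 M citrate–PO₄ pH 5.0, then neutralized with 1 M pH 9.0) plus 10 µg/well anti-CD28. Thymocytes (1 × 10⁶/well) cultured overnight at 37°C in IMDM/10% FCS/2-ME; CD69 by flow cytometry. Two independent experiments.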

[4] = system: AND TCRtg CD4^+ T cells in B6.K.Rag1^−/− mice; test: Homeostatic proliferation assay; assay type: in vivo, mouse; conditions: 0.5 mg i.p. on days -1 and +1; CFSE, flow cytometry
How it was run: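 Splenic AND CD4⁺ T cells were labeled with 5 µM CFSE, and 10⁶ cells/mouse were given retro-orbitally on day 0 to B6.K.Rag1⁻/⁻ recipients. Recipients received peptide i.p. (0.5 mg; also 0.1 mg) or Hb₆₄₋₇₆ control on days −1 and +1. After four days, inguinal and axillary nodes were pooled and CD4, Vα11 and CFSE analyzed by flow cytometry; totals counted. n = 8 mice/group over five experiments; Mann-Whitney.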

Sequence: GKKVITAFNEGLK [Hb]
- positive selection of AND CD4SP cells (in words) [1]: did not positively select AND TCRtg T cells in thymic reaggregate culture
- stimulation of AND T cells (in words) ([2]; MCC:peptide 1:20): stimulatory
- stimulation of AND T cells (in words) ([2]; MCC:peptide 1:1,000): non-stimulatory
- CD69 upregulation (in words) [3]: did not upregulate CD69
- homeostatic proliferation of AND TCRtg T cells (in words) [4]: proliferation of the AND TCRtg T cells
